Laboratory results published in ChEMBL document CHEMBL2331234, “Novel analgesic/anti-inflammatory agents: 1,5-diarylpyrrole nitrooxyalkyl ethers and related compounds as cyclooxygenase-2 inhibiting nitric oxide donors” (J Med Chem, 2013).
Active and inactive are the calls of the source. The calls are words filed in the database; no cut-off is given here.

How the values were obtained:
Aorta = assay: Vasorelaxant activity in Wistar rat endothelium-removed thoracic aortic rings assessed as reduction of KCl-induced vasoconstriction at 0.001 uM to 10 uM treated after KCl-challenge in presence of guanylate cyclase inhibitor 1H-[1,2,4]-oxadiazolo[4,3-a]quinoxalin-1-one; format: functional, tissue-based
Procedure, shortened: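 Endothelium-denuded aortic rings from male Wistar rats (250-350 g) were preincubated with ODQ 1 µM. Rings were contracted with KCl 30 mM, then given 3-fold increasing concentrations from 1 nM to 10 µM. Emax is the % relaxation of KCl tone. pIC50 was calculated when efficacy reached 50%, from 6-10 experiments.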

[1] = (§1) Inhibition of interleukin 1 beta-induced glycosaminoglycan release in bovine articular cartilage of metacarpophalangeal joints of feet treated 48 hrs after interleukin 1beta-challenge by DMB colorimetric assay; format: functional, Bos taurus
Procedure, shortened: (§2)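 Bovine metacarpophalangeal cartilage slices (about 100 mg per well) were cultured in serum-free DMEM at 37 °C, 5% CO2, with medium changed on days 1 and 2. On day 3 the slices were challenged with IL-1β 30 ng/mL plus compound for 48 h. GAG release was measured by the DMB (Farndale) assay and expressed as % of IL-1β alone, n = 3. EC50 is given with 95% CI.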

Bos taurus = species: Bos taurus; assay: as §1; format: functional; procedure, shortened: as §2
Rattus norvegicus [2] = assay: Antiinflammatory activity in Sprague-Dawley/Wistar rat assessed as decrease in carrageenan-induced hyperalgesia at 10 mg/kg, po administered 4 hrs after carrageenan-challenge measured after 60 mins (reference value: 33.9 +/- 3.7 g); format: functional
Rattus norvegicus [3] = assay: Antiinflammatory activity in Sprague-Dawley/Wistar rat assessed as decrease in carrageenan-induced paw edema at 20 mg/kg, po administered 3 hrs 30 mins after carrageenan-challenge measured after 60 mins (reference value: 2.48 +/- 0.06 mL); format: functional
Rattus norvegicus [4] = assay: Antiinflammatory activity in Sprague-Dawley/Wistar rat assessed as decrease in carrageenan-induced paw edema at 10 mg/kg, po administered 3 hrs 30 mins after carrageenan-challenge measured after 60 mins (reference value: 2.48 +/- 0.06 mL); format: functional
Mus musculus = assay: Antinociceptive activity in po dosed Swiss albino mouse assessed as reduction in number of acetic acid-induced writhing counted 5 mins after acetic acid challenge counted for 10 mins; format: functional; details: read-out: MED
Procedure, shortened: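 Male Swiss albino mice (23-25 g) dosed orally, then given 0.6% acetic acid (10 mL/kg) ip. Stretching movements counted for 10 min, starting 5 min after the acetic acid. Control group received CMC. At least 7 mice/group; mean ± SEM, ANOVA with Fisher's PLSD.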

What does the source list for `Cc1c(CCOCCO[N+](=O)[O-])cc(-c2ccc(S(C)(=O)=O)cc2)n1-c1ccc(F)cc1`?
Activity (Aorta): inactive; IC50 [1]: 1500 nM; inhibition (Bos taurus): Dose-dependent effect; Activity (Rattus norvegicus [2]): 52.6 g; Activity (Rattus norvegicus [3]): 1.92 mL; Activity (Rattus norvegicus [4]): 1.87 mL; minimal effective dose (Mus musculus): 10 mg/kg
